Source: ChEMBL document CHEMBL4118047, “Antiplasmodial Sesquiterpenoid Lactones from Trichospira verticillata: Structure Elucidation by Spectroscopic Methods and Comparison of Experimental and Calculated ECD Data” (J Nat Prod, 2017)

Legend:
A2780 = assay: Antiproliferative activity against human A2780 cells after 2 days by alamar blue assay; format: functional, cell-based; conditions: A2780, 48 h
HEK293 = assay: Cytotoxicity against HEK293 cells assessed as reduction in cell viability after 24 hrs by resazurin dye based assay; conditions: Homo sapiens, HEK293, 24 h
Summary of the method: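 10,000 HEK293 cells per well allowed to adhere, then medium replaced with medium containing varying compound amounts for 24 h. Resazurin sodium salt (0.125 mg/mL, 10 μL per well) added for 2 h. Viability from fluorescence at 585 nm, excitation 540 nm.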

Plasmodium falciparum = assay: Antiplasmodial activity against Plasmodium falciparum Dd2 after 72 hrs by SYBR Green I dye-based assay; format: functional, organism-based; conditions: Dd2, 72 h
Summary of the method: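 Ring-stage Dd2 cultures at 1% hematocrit and 1% parasitemia grown 72 h at 37 °C under 5.05% CO₂/4.93% O₂/90.2% N₂ with increasing drug concentrations. Viability read by SYBR Green I DNA quantitation in lysis buffer (0.4 μL dye/mL). IC₅₀ by nonlinear regression. Mean of three independent determinations, each in duplicate, ±SEM.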

IC50 (A2780) [µM] | IC50 (Plasmodium falciparum) [µM] | SMILES | IC50 (HEK293) [µM]
0.21 | 1.49 | C=C(C)C(=O)O[C@H]1C/C(C)=C\C(=O)/C=C(C)/C=C2/OC(=O)C(COC(C)=O)=C21 | 3.5
– | 12.1 | C=C(C)C(=O)O[C@H]1C/C(C)=C\C(=O)C[C@@]2(C)O[C@H]2[C@H]2OC(=O)C(COC(C)=O)=C12 | 23.8
– | 37.1 | C=C(C)C(=O)O[C@H]1C/C(C)=C\C(=O)/C=C(\C)[C@@H](O)[C@@H]2OC(=O)C(COC(C)=O)=C12 | 56
– | 44.3 | C=C(C)C(=O)O[C@@H]1C/C(C)=C\[C@@]2(O)C=C(C)[C@H](O2)[C@H]2OC(=O)C(COC(C)=O)=C12 | 58.8

SMILES | IC50 (A2780) [µM] | IC50 (Plasmodium falciparum) [µM] | IC50 (HEK293) [µM]
C[C@@H]1CC[C@H]2[C@@H](C)C(=O)O[C@@H]3O[C@@]4(C)CC[C@@H]1[C@]32OO4 [ARTEMISININ] | – | 0.007 | –
